Assay results reported in ChEMBL document CHEMBL1275288, “Effect of milrinone analogues on intracellular calcium increase in single living H9C2 cardiac cells” (Eur J Med Chem, 2010).

Experiments:
[1] = tested on: H9c2; assay: Cytotoxicity against differentiated rat H9c2 cells assessed as reduction in cell viability at 10 nM after 24 hrs by MTT assay; assay type: cell-based; conditions: h9c2, 24 h, 0.01 µM
In short: (§1)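 H9C2 rat embryonic ventricular cell line, grown subconfluent in DMEM-F12 with 10% heat-inactivated FBS; differentiated cells obtained in 1% FCS medium with 10 nM retinoic acid added daily with medium renewal. Cells, undifferentiated or differentiated, exposed 24 h to 10 nM, 1, 10 or 100 µM compound; viability by MTT reduction to formazan, optical density at 570 nm, expressed as percent of control.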

[2] = tested on: H9c2; assay: Cytotoxicity against differentiated rat H9c2 cells assessed as reduction in cell viability at 100 uM after 24 hrs by MTT assay; assay type: cell-based; conditions: h9c2, 24 h; in short: as §1
[3] = tested on: H9c2; assay: Increase in cytoplasmic intracellular calcium level in differentiated rat H9c2 cells at 10 uM by Fura-2-AM dye based epifluorescent microscopy; assay type: functional
In short: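 Retinoic acid (10 nM, daily)-differentiated H9C2 cells loaded 40 min with Fura 2-AM, washed in NES, held 15 min at 37 °C for dye de-esterification. Cells stimulated directly with 10 µM compound; single living cells imaged by epifluorescence microscopy, excitation 340/380 nm, emission 510 nm, whole-cell fluorescence ratio. Minimum 10, maximum 25 cells per compound; percentage of cells showing basal [Ca2+]i increase.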

[4] = tested on: H9c2; assay: Toxicity against undifferentiated rat H9c2 cells assessed as reduction in cell viability at 100 uM after 24 hrs by MTT assay; assay type: cell-based; conditions: h9c2, 24 h; in short: as §1
[5] = tested on: H9c2; assay: Increase in cytoplasmic intracellular calcium level in differentiated rat H9c2 cells depolarized through 60 mM KCl application in presence of extracellular calcium assessed as cells that prolonged KCl-dependent intracellular [Ca2+] transient at 10 uM by Fura-2-AM dye based epifluorescent microscopy; assay type: functional
In short: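 Differentiated H9C2 cardiomyocytes (10 nM retinoic acid daily, 1% FCS) loaded with Fura 2-AM for 40 min, then 15 min at 37 °C in NES. Depolarized with 60 mM KCl in NES with extracellular Ca2+. 10 µM compound given within 30 s after start of the KCl-dependent plateau. Ratio imaging at 340/380 nm excitation, 510 nm emission. Scored as percent of tested cells (n per compound) with prolonged transient.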

[6] = tested on: H9c2; assay: Cytotoxicity against differentiated rat H9c2 cells assessed as reduction in cell viability at 1 uM after 24 hsr by MTT assay; assay type: cell-based; conditions: h9c2, 1 µM; in short: as §1
[7] = tested on: H9c2; assay: Cytotoxicity against differentiated rat H9c2 cells assessed as reduction in cell viability at 10 uM after 24 hrs by MTT assay; assay type: cell-based; conditions: h9c2, 24 h; in short: as §1

Question: For `Cc1ccc(C#N)c(=O)[nH]1`, which Activity [1] is on record?
Answer: 90%

Question: What about the Activity [2] of the same molecule?
Answer: 50%

Question: And the Activity [3]?
Answer: 78%

Question: And the Activity [4]?
Answer: 50%

Question: And the Activity [5]?
Answer: 45%

Question: What about the Activity [6] of the same molecule?
Answer: 90%

Question: What about the Activity [7] of the same molecule?
Answer: 75%

Question: `Cc1[nH]c(=O)c(C#N)cc1C(=O)O` was tested. Which Activity [5] did it give?
Answer: 0%

Question: `CCOC(=O)c1cc(C#N)c(=O)[nH]c1C` was tested. Which Activity [5] did it give?
Answer: 0%

Question: How did the Activity [5] turn out when `Cc1[nH]c(=O)c(C#N)cc1C(=O)OCc1ccccc1` was run?
Answer: 0%

Question: With `Cc1[nH]c(=O)c(C#N)cc1C(=O)NCc1ccccc1` as the molecule, how does the Activity [1] read?
Answer: 90%

Question: And the Activity [4]?
Answer: 20%

Question: And the Activity [5]?
Answer: 40%

Question: What about the Activity [7] of the same molecule?
Answer: 75%

Question: Which results are given for `CCC(NC(=O)c1cc(C#N)c(=O)[nH]c1C)c1ccccc1` (centres undefined)?
Answer: Activity [1]: 90%; Activity [2]: 50%; Activity [4]: 50%; Activity [5]: 30%; Activity [6]: 90%; Activity [7]: 75%

Question: `CCOC(=O)N1CCC(NC(=O)c2cc(C#N)c(=O)[nH]c2C)CC1` was tested. Which Activity [1] did it give?
Answer: 90%

Question: And the Activity [2]?
Answer: 50%

Question: What about the Activity [4] of the same molecule?
Answer: 20%

Question: What about the Activity [5] of the same molecule?
Answer: 25%

Question: What about the Activity [6] of the same molecule?
Answer: 90%

Question: And the Activity [7]?
Answer: 75%

Question: Which Activity [5] does the source give for `Cc1[nH]c(=O)c(C#N)cc1C(=O)OCCSc1ccccn1` here?
Answer: 0%

Question: With `Cc1[nH]c(=O)c(C#N)cc1C(=O)OCCSc1nc2ccccc2s1` as the molecule, how does the Activity [5] read?
Answer: 0%

Question: With `Cc1[nH]c(=O)c(C#N)cc1C(=O)NC(C)c1ccccc1` (centres undefined) as the molecule, how does the Activity [5] read?
Answer: 0%

Question: `Cc1[nH]c(=O)c(C#N)cc1-c1ccncc1` [MILRINONE] was tested. Which Activity [1] did it give?
Answer: 90%

Question: And the Activity [2]?
Answer: 50%

Question: What about the Activity [5] of the same molecule?
Answer: 50%

Question: What about the Activity [6] of the same molecule?
Answer: 90%

Question: And the Activity [7]?
Answer: 75%
